ChEMBL document CHEMBL1137665, “Antistaphylococcal activity of CG400549, a new experimental FabI inhibitor, compared with that of other agents” (2007)
Converted amounts (≈) assume the structure as drawn.

How the values were obtained:
Assay type in all cases: functional
[1] = system: Staphylococcus aureus; assay: Antimicrobial activity against methicillin-susceptible Staphylococcus aureus by agar dilution CLSI method
How it was run: (§1)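 CLSI agar dilution MIC against S. aureus clinical isolates. Calcium was added to the medium for daptomycin testing. Vancomycin plates were read after a full 24-h incubation.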

[2] = system: Staphylococcus aureus; assay: Antimicrobial activity against panton-valentine leukocidin-negative community-acquired methicillin-resistant Staphylococcus aureus 481 by agar dilution CLSI method; how it was run: as §1
[3] = system: Staphylococcus aureus; assay: Antimicrobial activity against panton-valentine leukocidin-positive community-acquired methicillin-resistant Staphylococcus aureus 490 by agar dilution CLSI method
How it was run: (§2)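 Agar dilution MIC per CLSI methodology; calcium supplemented for daptomycin testing; vancomycin plates read after a full 24-h incubation.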

[4] = system: Staphylococcus aureus; assay: Antimicrobial activity against vancomycin-resistant Staphylococcus aureus 510 Hershey by agar dilution CLSI method; how it was run: as §2
[5] = system: Staphylococcus aureus; assay: Antimicrobial activity against methicillin-resistant Staphylococcus aureus 525 by agar dilution CLSI method; how it was run: as §1
[6] = system: Staphylococcus aureus; assay: Antimicrobial activity against panton-valentine leukocidin-negative community-acquired methicillin-resistant Staphylococcus aureus 481 after 14 passages with daptomycin measured after 10 antibiotic-free subculture by multi-step resistance selection technique
How it was run: (§3)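 Mutants from multistep daily serial passage in subinhibitory drug were then subcultured daily 10 times on antibiotic-free medium. MIC was redetermined after these subcultures to assess stability. Clone identity was checked by pulsed-field gel electrophoresis.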

[7] = system: Staphylococcus aureus; assay: Antimicrobial activity against panton-valentine leukocidin-positive community-acquired methicillin-resistant Staphylococcus aureus 490 after 14 passages with daptomycin measured after 10 antibiotic-free subculture by multi-step resistance selection technique
How it was run: (§4)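 Multistep-selected mutants (daily passage at subinhibitory drug levels) then subcultured 10 times daily on antibiotic-free medium; MIC redetermined afterwards and compared with the MIC recorded at the end of selection; clone identity to parent checked by pulsed-field gel electrophoresis.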

[8] = system: Staphylococcus aureus; assay: Antimicrobial activity against panton-valentine leukocidin-positive community-acquired methicillin-resistant Staphylococcus aureus 490 after 22 passages with Linezolid measured after 10 antibiotic-free subculture by multi-step resistance selection technique; how it was run: as §4
[9] = system: Staphylococcus aureus; assay: Antimicrobial activity against panton-valentine leukocidin-positive community-acquired methicillin-resistant Staphylococcus aureus 490 after 23 passages with quinupristin-dalfopristin measured after 10 antibiotic-free subculture by multi-step resistance selection technique; how it was run: as §4
[10] = system: Staphylococcus aureus; assay: Antimicrobial activity against vancomycin-intermediate Staphylococcus aureus 504 after 14 passages with CG400549 measured after 10 times antibiotic-free subculture by multi-step resistance selection technique; how it was run: as §4
[11] = system: Staphylococcus aureus; assay: Antimicrobial activity against vancomycin-resistant Staphylococcus aureus 509 Michigan after 20 passages with daptomycin measured after 10 antibiotic-free subculture by multi-step resistance selection technique; how it was run: as §4
[12] = system: Staphylococcus aureus; assay: Antimicrobial activity against vancomycin-resistant Staphylococcus aureus 509 Michigan after 18 passages with quinupristin-dalfopristin measured after 10 antibiotic-free subculture by multi-step resistance selection technique; how it was run: as §4
[13] = system: Staphylococcus aureus; assay: Antimicrobial activity against methicillin and vancomycin-resistant Staphylococcus aureus 510 after single-step resistance selection by agar dilution CLSI method
How it was run: (§5)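 Single-step selection on drug-containing agar across 10 strains (2 MSSA, 8 MRSA, including VRSA and VISA). Colonies arising on confluent background growth were retested by CLSI agar dilution MIC. Resistance was defined as an MIC more than 4× the parent MIC.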

[14] = system: Staphylococcus aureus; assay: Antimicrobial activity against vancomycin-resistant Staphylococcus aureus 510 Hershey after 14 passages with CG400549 measured after 10 antibiotic-free subculture by multi-step resistance selection technique; how it was run: as §4
[15] = system: Staphylococcus aureus; assay: Antimicrobial activity against vancomycin-resistant Staphylococcus aureus 510 Hershey after 14 passages with quinupristin-dalfopristin measured after 10 antibiotic-free subculture by multi-step resistance selection technique; how it was run: as §4
[16] = system: Staphylococcus aureus; assay: Antimicrobial activity against methicillin-resistant Staphylococcus aureus 547 by agar dilution CLSI method; how it was run: as §1
[17] = system: Staphylococcus aureus; assay: Antimicrobial activity against vancomycin-intermediate Staphylococcus aureus 555 Hershey by agar dilution CLSI method; how it was run: as §2
[18] = system: Staphylococcus aureus; assay: Antimicrobial activity against methicillin-susceptible Staphylococcus aureus 540 by agar dilution CLSI method; how it was run: as §1
[19] = system: Staphylococcus aureus; assay: Antimicrobial activity against methicillin-susceptible Staphylococcus aureus 543 by agar dilution CLSI method; how it was run: as §1
[20] = system: Staphylococcus aureus; assay: Antimicrobial activity against panton-valentine leukocidin-negative community-acquired methicillin-resistant Staphylococcus aureus 481 after 14 passages by multi-step resistance selection technique
How it was run: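 Multistep selection by daily serial passage of each strain in subinhibitory drug concentrations for the stated number of passages. Mutant MIC was then determined. Identity of mutants and parents was confirmed by pulsed-field gel electrophoresis.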

[21] = system: Staphylococcus aureus; assay: Antimicrobial activity against methicillin-resistant Staphylococcus aureus 525 after 14 passages with CG400549 measured after 10 antibiotic-free subculture by multi-step resistance selection technique; how it was run: as §3
[22] = system: Staphylococcus aureus; assay: Antimicrobial activity against methicillin-resistant Staphylococcus aureus 525 after 16 passages with quinupristin-dalfopristin measured after 10 antibiotic-free subculture by multi-step resistance selection technique; how it was run: as §3
[23] = system: Staphylococcus aureus; assay: Antimicrobial activity against methicillin-resistant Staphylococcus aureus 547 after 14 passages with CG400549 measured after 10 antibiotic-free subculture by multi-step resistance selection technique; how it was run: as §3
[24] = system: Staphylococcus aureus; assay: Antimicrobial activity against methicillin-resistant Staphylococcus aureus 547 after 48 passages with Linezolid measured after 10 antibiotic-free subculture by multi-step resistance selection technique; how it was run: as §3
[25] = system: Staphylococcus aureus; assay: Antimicrobial activity against methicillin-resistant Staphylococcus aureus 547 after 21 passages with quinupristin-dalfopristin measured after 10 antibiotic-free subculture by multi-step resistance selection technique; how it was run: as §3
[26] = system: Staphylococcus aureus; assay: Antimicrobial activity against vancomycin-intermediate Staphylococcus aureus 555 Hershey after 14 passages with CG400549 measured after 10 antibiotic-free subculture by multi-step resistance selection technique; how it was run: as §4
[27] = system: Staphylococcus aureus; assay: Antimicrobial activity against vancomycin-intermediate Staphylococcus aureus 555 Hershey after 20 passages with quinupristin-dalfopristin measured after 10 antibiotic-free subculture by multi-step resistance selection technique; how it was run: as §4
[28] = system: Staphylococcus aureus; assay: Antimicrobial activity against methicillin-susceptible Staphylococcus aureus 540 after 14 passages with CG400549 measured after 10 antibiotic-free subculture by multi-step resistance selection technique; how it was run: as §3
[29] = system: Staphylococcus aureus; assay: Antimicrobial activity against methicillin-susceptible Staphylococcus aureus 540 after 24 passages with daptomycin measured after 10 antibiotic-free subculture by multi-step resistance selection technique; how it was run: as §3
[30] = system: Staphylococcus aureus; assay: Antimicrobial activity against methicillin-susceptible Staphylococcus aureus 540 after 36 passages with Linezolid measured after 10 antibiotic-free subculture by multi-step resistance selection technique; how it was run: as §3
[31] = system: Staphylococcus aureus; assay: Antimicrobial activity against methicillin-susceptible Staphylococcus aureus 540 after 16 passages with quinupristin-dalfopristin measured after 10 antibiotic-free subculture by multi-step resistance selection technique; how it was run: as §3
[32] = system: Staphylococcus aureus; assay: Antimicrobial activity against methicillin-susceptible Staphylococcus aureus 543 after 14 passages with CG400549 measured after 10 antibiotic-free subculture by multi-step resistance selection technique; how it was run: as §3
[33] = system: Staphylococcus aureus; assay: Antimicrobial activity against methicillin-susceptible Staphylococcus aureus 543 after 17 passages with daptomycin measured after 10 antibiotic-free subculture by multi-step resistance selection technique; how it was run: as §3
[34] = system: Staphylococcus aureus; assay: Antimicrobial activity against methicillin-susceptible Staphylococcus aureus 543 after 18 passages with quinupristin-dalfopristin measured after 10 antibiotic-free subculture by multi-step resistance selection technique; how it was run: as §3
[35] = system: Staphylococcus aureus; assay: Antimicrobial activity against methicillin-resistant Staphylococcus aureus 481 after single-step resistance selection by agar dilution CLSI method; how it was run: as §5
[36] = system: Staphylococcus aureus; assay: Antimicrobial activity against methicillin-resistant Staphylococcus aureus 490 after single-step resistance selection by agar dilution CLSI method; how it was run: as §5
[37] = system: Staphylococcus aureus; assay: Antimicrobial activity against methicillin-resistant Staphylococcus aureus 525 after single-step resistance selection by agar dilution CLSI method; how it was run: as §5

| Structure (SMILES) | MIC50 [1] [µg/mL] | MIC90 [1] [µg/mL] | MIC [2] [µg/mL] | MIC [3] [µg/mL] | MIC [4] [µg/mL] | MIC [5] [µg/mL] | MIC [6] [µg/mL] | MIC [7] [µg/mL] | MIC [8] [µg/mL] | MIC [9] [µg/mL] | MIC [10] [µg/mL] | MIC [11] [µg/mL] | MIC [12] [µg/mL] | MIC [13] [µg/mL] | MIC [14] [µg/mL] | MIC [15] [µg/mL] | MIC [16] [µg/mL] | MIC [17] [µg/mL] | MIC [18] [µg/mL] | MIC [19] [µg/mL] | further results |
| --- | --- | --- | --- | --- | --- | --- | --- | --- | --- | --- | --- | --- | --- | --- | --- | --- | --- | --- | --- | --- | --- |
| CCCCCCCCCC(=O)N[C@@H](Cc1c[nH]c2ccccc12)C(=O)N[C@H](CC(N)=O)C(=O)N[C@@H](CC(=O)O)C(=O)N[C@@H]1C(=O)NCC(=O)N[C@@H](CCCN)C(=O)N[C@@H](CC(=O)O)C(=O)N[C@H](C)C(=O)N[C@@H](CC(=O)O)C(=O)NCC(=O)N[C@H](CO)C(=O)N[C@@H]([C@H](C)CC(=O)O)C(=O)N[C@@H](CC(=O)c2ccccc2N)C(=O)O[C@@H]1C | 1 (≈ 0.617 µM) | 1 (≈ 0.617 µM) | 1 (≈ 0.617 µM) | 1 (≈ 0.617 µM) | 1 (≈ 0.617 µM) | 1 (≈ 0.617 µM) | 8 (≈ 4.94 µM) | 4 (≈ 2.47 µM) | 1 (≈ 0.617 µM) | 1 (≈ 0.617 µM) | 1 (≈ 0.617 µM) | 4 (≈ 2.47 µM) | 1 (≈ 0.617 µM) | 0.5 (≈ 0.309 µM) | 1 (≈ 0.617 µM) | 0.5 (≈ 0.309 µM) | 1 (≈ 0.617 µM) | 16 (≈ 9.87 µM) | 1 (≈ 0.617 µM) | 1 (≈ 0.617 µM) | MIC [20]: 8 µg/mL (≈ 4.94 µM); MIC [21]: 1 µg/mL (≈ 0.617 µM); MIC [22]: 1 µg/mL (≈ 0.617 µM); MIC [23]: 1 µg/mL (≈ 0.617 µM); MIC [24]: 2 µg/mL (≈ 1.23 µM); MIC [25]: 1 µg/mL (≈ 0.617 µM); MIC [26]: 8 µg/mL (≈ 4.94 µM); MIC [27]: 2 µg/mL (≈ 1.23 µM); MIC [28]: 1 µg/mL (≈ 0.617 µM); MIC [29]: 2 µg/mL (≈ 1.23 µM); MIC [30]: 2 µg/mL (≈ 1.23 µM); MIC [31]: 2 µg/mL (≈ 1.23 µM); MIC [32]: 1 µg/mL (≈ 0.617 µM); MIC [33]: 4 µg/mL (≈ 2.47 µM); MIC [34]: 2 µg/mL (≈ 1.23 µM); MIC [35]: 0.5 µg/mL (≈ 0.309 µM); MIC [36]: 0.5 µg/mL (≈ 0.309 µM); MIC [37]: 0.5 µg/mL (≈ 0.309 µM) |
| Cc1c(N)cccc1Cn1ccc(OCCc2cccs2)cc1=O [CG-400549] | 0.25 (≈ 0.734 µM) | 0.25 (≈ 0.734 µM) | 0.25 (≈ 0.734 µM) | 0.25 (≈ 0.734 µM) | 0.25 (≈ 0.734 µM) | 0.25 (≈ 0.734 µM) | 0.25 (≈ 0.734 µM) | 0.25 (≈ 0.734 µM) | 0.25 (≈ 0.734 µM) | 0.125 (≈ 0.367 µM) | 2 (≈ 5.87 µM) | 1 (≈ 2.94 µM) | 1 (≈ 2.94 µM) | 0.125 (≈ 0.367 µM) | 4 (≈ 11.7 µM) | 0.25 (≈ 0.734 µM) | 0.125 (≈ 0.367 µM) | 0.25 (≈ 0.734 µM) | 0.125 (≈ 0.367 µM) | 0.125 (≈ 0.367 µM) | MIC [20]: 2 µg/mL (≈ 5.87 µM); MIC [21]: 4 µg/mL (≈ 11.7 µM); MIC [22]: 0.125 µg/mL (≈ 0.367 µM); MIC [23]: 8 µg/mL (≈ 23.5 µM); MIC [24]: 0.125 µg/mL (≈ 0.367 µM); MIC [25]: 0.125 µg/mL (≈ 0.367 µM); MIC [26]: 2 µg/mL (≈ 5.87 µM); MIC [27]: 0.25 µg/mL (≈ 0.734 µM); MIC [28]: 4 µg/mL (≈ 11.7 µM); MIC [29]: 0.125 µg/mL (≈ 0.367 µM); MIC [30]: 0.125 µg/mL (≈ 0.367 µM); MIC [31]: 0.125 µg/mL (≈ 0.367 µM); MIC [32]: 8 µg/mL (≈ 23.5 µM); MIC [33]: 0.125 µg/mL (≈ 0.367 µM); MIC [34]: 0.125 µg/mL (≈ 0.367 µM); MIC [35]: 0.125 µg/mL (≈ 0.367 µM); MIC [36]: 0.125 µg/mL (≈ 0.367 µM); MIC [37]: 0.125 µg/mL (≈ 0.367 µM) |
